Measured values reported in paper PMC4025951 (Neurochemical research, 2013).
“And” between values parts separate entries of the source, which are not always exact repeats. Equal entries are not always repeated. Where two headings read alike, the source gives them in different places.

How the values were obtained:
VGLUT [1] = assay: Vesicular glutamate uptake into synaptic vesicles; type: biochemical, rat
[2] = system: plasma membrane glutamate transporter; assay: Na+-dependent synaptosomal glutamate uptake; type: biochemical, rat; settings: for Glutamate uptake / %Control: 50 μM test agent; for Glutamate uptake: Na+-dependent [3H]glutamate uptake into synaptosomes; for %Control: synaptosomal glutamate uptake
How it was run: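 Rat cerebrum synaptosomes (100 μg protein) were incubated 10 min at 37 °C in Krebs solution with 1 μM [3H]glutamate (5 Ci/mmol), ± 50 μM test agent. Na+-dependent uptake was NaCl minus choline chloride values, in dpm and % of control.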

[3] = target: T1, vesicular GABA transporter (Bos taurus, UniProt G3N354); assay: Vesicular GABA uptake into synaptic vesicles; type: biochemical, bovine; settings: concentrations up to 50 μM
T1 sequence (G3N354 1-526): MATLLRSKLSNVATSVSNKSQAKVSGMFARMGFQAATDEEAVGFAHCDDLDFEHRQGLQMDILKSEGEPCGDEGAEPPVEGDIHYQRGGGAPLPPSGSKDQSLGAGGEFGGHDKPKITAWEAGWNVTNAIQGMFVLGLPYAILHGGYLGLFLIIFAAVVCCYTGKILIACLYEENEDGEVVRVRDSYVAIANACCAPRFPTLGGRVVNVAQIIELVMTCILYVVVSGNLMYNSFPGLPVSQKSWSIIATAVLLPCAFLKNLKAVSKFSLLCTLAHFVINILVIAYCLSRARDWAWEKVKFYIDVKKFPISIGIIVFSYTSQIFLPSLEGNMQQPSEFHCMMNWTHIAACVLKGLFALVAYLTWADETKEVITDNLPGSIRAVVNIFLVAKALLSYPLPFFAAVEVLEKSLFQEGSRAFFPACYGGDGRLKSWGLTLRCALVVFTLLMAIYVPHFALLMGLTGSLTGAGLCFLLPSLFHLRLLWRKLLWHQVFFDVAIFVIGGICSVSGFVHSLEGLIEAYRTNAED
How it was run: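 Crude calf cerebral cortex synaptic vesicles in 20 mM K-Hepes pH 7.4, 4 mM MgSO4, 4 mM KCl, 0.25 M sucrose. Pre-incubated 10 min at 30 °C with varied test compound concentrations. Then 2 mM ATP plus 50 μM [3H]GABA for 10 min. Filtered and washed with 0.15 M KCl.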

VGLUT [4] = assay: Kinetics of vesicular glutamate uptake with Brilliant Yellow; type: biochemical, rat; settings: competitive with glutamate; 0, 40, 60 and 80 nM Brilliant Yellow; n=3
VGLUT [5] = settings: ref [25], cited from earlier work
[6] = Table 3, Brilliant Yellow analogs, vesicular glutamate uptake
[7] = Table 1, rat brain synaptic vesicles, 50 μM [3H]glutamate ± ATP, 10-min incubation

Compound | IC50 (VGLUT [1]; [6]) [µM] | IC50 (VGLUT [1]; [7]) [µM] | further results
CC(=O)Nc1ccc(C=Cc2ccc(NC(C)=O)cc2S(=O)(=O)O)c(S(=O)(=O)O)c1 [4,4-Diacetamidostilbene-2,2’-disulfonate, 4,4’-diacetamidostilbene-2,2’-disulfonate] | > 50 |  | 
Nc1ccc(C=Cc2ccc(N)cc2S(=O)(=O)O)c(S(=O)(=O)O)c1 [4,4-Diaminostilbene-2,2’-disulfonate, 4,4’-diaminostilbene-2,2’-disulfonate] | > 50 |  | 
O=[N+]([O-])c1ccc(C=Cc2ccc([N+](=O)[O-])cc2S(=O)(=O)O)c(S(=O)(=O)O)c1 [4,4’-Dinitrostilbene-2,2’-disulfonate, 4,4’-dinitrostilbene-2,2’-disulfonate] | 1.69 ± 0.11 |  | 
O=C(Nc1ccc(C=Cc2ccc(NC(=O)c3ccccc3)cc2S(=O)(=O)O)c(S(=O)(=O)O)c1)c1ccccc1 [4,4’-dibenzamidostilbene-2,2’-disulfonate] | 2 |  | 
O=C([O-])C1=NN(c2ccc(S(=O)(=O)[O-])cc2)C(=O)C1N=Nc1ccc(S(=O)(=O)[O-])cc1.[Na+].[Na+].[Na+] (centres unmarked) [Tartrazine] |  | > 50 | Inhibitory activity on vesicular glutamate uptake (VGLUT [1]): rather inactive
O=S(=O)(O)c1cc(S(=O)(=O)O)c2c(N=Nc3ccc(N=Nc4ccccc4)cc3)c(O)ccc2c1 [Brilliant Crocein MOO] |  | 7.7 | 
Nitrazine Yellow |  | 4.4 | 
O=S(=O)([O-])c1cc(N=Nc2ccc(O)cc2)ccc1/C=C/c1ccc(N=Nc2ccc(O)cc2)cc1S(=O)(=O)[O-].[Na+].[Na+] [Brilliant Yellow] | 0.044 ± 0.006 | 0.044 ± 0.007 | Glutamate uptake [2]: 279,032 dpm; %Control [2]: 112%; Effect on synaptosomal glutamate uptake ([2]; concentrations up to 50 μM): affected neither; Inhibition of vesicular glutamate uptake (VGLUT [1]; at 0.3 μM): 80%; Effect on vesicular GABA uptake [3]: affected neither; Ki (VGLUT [4]): 0.012 µM and 0.0125 µM
O=S(=O)(O)c1cc(NS(=O)(=O)c2ccccc2)ccc1C=Cc1ccc(NS(=O)(=O)c2ccccc2)cc1S(=O)(=O)O [4,4’-diphenylsulfonamidostilbene-2,2’-disulfonate] | > 50 |  | 
Sulforhodamine |  | > 50 | Inhibitory activity on vesicular glutamate uptake (VGLUT [1]): rather inactive
COc1cc(N=Nc2c(C)cc(C)cc2S(=O)(=O)[O-])c(C)cc1N=Nc1c(S(=O)(=O)[O-])cc2cc(Nc3ccccc3)ccc2c1O.[Na+].[Na+] [Direct Violet 51] |  | 0.148 ± 0.031 | Glutamate uptake [2]: 258,020 dpm; %Control [2]: 104%
CCOc1ccc(N=Nc2ccc(/C=C/c3ccc(N=Nc4ccc(OCC)cc4)cc3S(=O)(=O)O)c(S(=O)(=O)O)c2)cc1 [Chrysophenine] | 0.266 ± 0.07 |  | 
Cc1cc(-c2ccc(/N=N/c3c(S(=O)(=O)O)cc4cc(S(=O)(=O)O)cc(N)c4c3O)c(C)c2)ccc1/N=N/c1c(S(=O)(=O)O)cc2cc(S(=O)(=O)O)cc(N)c2c1O [Trypan Blue] |  |  | IC50 (VGLUT [5]; [26]): 0.049 µM; Ki (VGLUT [5]): ~0.05 µM
O=S(=O)(O)c1ccc2c(N=Nc3cccc4ccccc34)c(O)c(S(=O)(=O)O)cc2c1 [Bordeau R] |  | 6.5 | 
